ChEMBL document CHEMBL4715795, “Urolinin: The First Linear Peptidic Urotensin-II Receptor Agonist” (J Med Chem, 2016)
The source made the active and inactive calls. The calls are words filed in the database; no cut-off is given here. Numbered stars: 1 amine (or outer) side, 2 acyl side, 3 side chain; on linkers, the order of the positions; unused ones are H or OH. Bridge positions count the residues as written; N and C are the ends. Square brackets hold non-standard residues; d marks the D form. Peptide text beside a SMILES is read from it. ξ: configuration not given here. Tyr(3-NO2) = N[C@@H](Cc1ccc(O)c([N+](=O)[O-])c1)C(=O)O; X1 = O=C([C@H](Cc1ccc(O)c(S(=O)(=O)O)c1)N[*:1])[*:2]; 2Nal = N[C@@H](Cc1ccc2ccccc2c1)C(=O)O; ξ2Nal = NC(Cc1ccc2ccccc2c1)C(=O)O

Columns and labels:
Urotensin-2 receptor [1] = molecular target: T1, Urotensin-2 receptor (Homo sapiens, UniProt Q9UKP6); assay: Agonist activity at human U-IIR expressed in HEK293-A cells by Fluo4-AM dye based intracellular calcium mobilization assay; format: functional, cell-based
T1 sequence (Q9UKP6 whole entry): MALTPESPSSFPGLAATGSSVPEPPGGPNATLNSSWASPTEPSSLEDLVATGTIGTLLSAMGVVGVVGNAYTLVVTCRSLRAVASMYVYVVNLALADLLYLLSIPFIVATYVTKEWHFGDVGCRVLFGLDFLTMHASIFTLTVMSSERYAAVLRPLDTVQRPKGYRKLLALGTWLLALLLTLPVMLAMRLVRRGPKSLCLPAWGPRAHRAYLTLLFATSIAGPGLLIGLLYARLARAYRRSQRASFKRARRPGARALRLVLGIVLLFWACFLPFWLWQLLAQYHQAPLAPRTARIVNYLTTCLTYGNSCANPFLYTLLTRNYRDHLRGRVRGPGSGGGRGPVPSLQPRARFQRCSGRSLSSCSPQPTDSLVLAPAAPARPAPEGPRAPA

[2] = Half life in 25% human serum by RP-HPLC analysis; format: ADME, cell-free
In short: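 Peptide at 50 μg/mL final in RPMI with 25% (v/v) human serum, pre-equilibrated at 37 °C. Samples taken at set times into 6% TCA, iced 15 min, spun at 18000g. Supernatant run on C18 RP-HPLC, 25–80% acetonitrile gradient over 15 min at 30 °C, absorbance at 214 and 280 nm.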

Urotensin-2 receptor [3] = molecular target: T1, Urotensin-2 receptor; assay: Displacement of [125I-Tyr9]-U-II from human U-IIR expressed in HEK293-A cells incubated for 30 mins by gamma counting based competition radioligand binding assay; format: cell-based
VSMC [4] = assay: Agonist activity at U-IIR in pig aorta VSMC assessed as increase of ERK1/2 phosphorylation at 500 nM incubated for 15 mins by Western blot analysis relative to control; settings: Sus scrofa, filed as agonist
In short: (§1)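 Primary smooth muscle cells from aortas of 4–6-month-old domestic pigs, grown from minced-tissue explants and used at passages 5–10. Cells were grown to 80% confluence, then exposed to peptide at 5 or 500 nM in 0.1% FCS/DMEM for 15 min. Lysates were taken in Tris/SDS buffer and probed on Western blot for phospho-ERK1/2 (Thr202/Tyr204). Signal was normalized to total ERK1/2 and to the untreated control. n = 2–4 independent experiments, each with 3–6 replicates.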

VSMC [5] = assay: Agonist activity at U-IIR in pig aorta VSMC assessed as increase of ERK1/2 phosphorylation at 5 nM incubated for 15 mins by Western blot analysis relative to control; settings: Sus scrofa; in short: as §1
VSMC [6] = assay: Agonist activity at U-IIR in pig aorta VSMC assessed as increase of ERK1/2 phosphorylation incubated for 15 mins by Western blot analysis relative to control; settings: Sus scrofa, filed as agonist; in short: as §1

Compound	EC50 (Urotensin-2 receptor [1])	half-life [2]	IC50 (Urotensin-2 receptor [3])	also measured
CCC(NC(=O)[C@H](Cc1ccc(O)cc1)NC(=O)[C@H](CCCCN)NC(=O)[C@H](Cc1c[nH]c2ccccc12)NC(=O)[C@H](Cc1c[nH]c2ccccc12)NC(=O)[C@@H](N)CC(N)=O)C(N)=O (some centres undefined)	60 nM	50 min	> 10000 nM	
CCC(NC(=O)[C@H](Cc1ccc(O)cc1)NC(=O)[C@H](CCCCN)NC(=O)[C@H](Cc1c[nH]c2ccccc12)NC(=O)C(Cc1ccc2ccccc2c1)NC(=O)[C@@H](N)CC(N)=O)C(N)=O (some centres undefined)	108 nM	34 min	7880 nM	
CCC(NC(=O)[C@H](Cc1ccc(O)cc1)NC(=O)[C@H](CCCCN)NC(=O)[C@H](Cc1c[nH]c2ccccc12)NC(=O)[C@H](Cc1c[nH]c2ccccc12)NC(=O)[C@H](N)CC(N)=O)C(N)=O (some centres undefined)	23 nM	3120 min	4830 nM	fold change (FC) (VSMC [4]): 1.9; Activity (VSMC [5]): inactive; Activity (VSMC [6]): Dose-dependent effect
CCC(NC(=O)[C@H](Cc1ccc(O)cc1)NC(=O)[C@H](CCCCN)NC(=O)[C@H](Cc1c[nH]c2ccccc12)NC(=O)[C@H](Cc1ccc2ccccc2c1)NC(=O)[C@H](N)CC(N)=O)C(N)=O (some centres undefined)	25.5 nM	770 min	4890 nM	
CC(C)[C@H](NC(=O)[C@@H]1CSSC[C@H](NC(=O)[C@H](CC(=O)O)NC(=O)[C@@H]2CCCN2C(=O)[C@@H](NC(=O)[C@@H](N)CCC(=O)O)[C@@H](C)O)C(=O)N[C@@H](Cc2ccccc2)C(=O)N[C@@H](Cc2c[nH]c3ccccc23)C(=O)N[C@@H](CCCCN)C(=O)N[C@@H](Cc2ccc(O)cc2)C(=O)N1)C(=O)O				fold change (FC) (VSMC [4]): 2.4; Activity (VSMC [5]): inactive; Activity (VSMC [6]): Dose-dependent effect
NCCCC[C@H](NC(=O)[C@H](Cc1c[nH]c2ccccc12)NC(=O)[C@@H](N)Cc1ccccc1)C(=O)N[C@@H](Cc1ccc(O)cc1)C(N)=O (H-FWKY-NH2)	179 nM			
COc1ccc(C[C@H](NC(=O)[C@H](CCCCN)NC(=O)[C@H](Cc2c[nH]c3ccccc23)NC(=O)[C@H](Cc2c[nH]c3ccccc23)NC(=O)[C@@H](N)CC(N)=O)C(=O)N[C@@H](CS)C(N)=O)cc1 (H-NWWKY(Me)C-NH2)	10.2 nM	15 min	890 nM	
NCCCC[C@H](NC(=O)[C@H](Cc1c[nH]c2ccccc12)NC(=O)[C@H](Cc1c[nH]c2ccccc12)NC(=O)[C@@H](N)CC(N)=O)C(=O)N[C@@H](Cc1ccc(O)c([N+](=O)[O-])c1)C(=O)N[C@@H](CS)C(N)=O (H-NWWK[Tyr(3-NO2)]C-NH2)	15.7 nM	23 min	163 nM	
NCCCC[C@H](NC(=O)[C@H](Cc1c[nH]c2ccccc12)NC(=O)[C@H](Cc1c[nH]c2ccccc12)NC(=O)[C@@H](N)CC(N)=O)C(=O)N[C@@H](Cc1ccc(O)c(S(=O)(=O)O)c1)C(=O)N[C@@H](CS)C(N)=O (H-NWWK[X1]C-NH2)	330 nM	11 min	> 10000 nM	
NCCCC[C@H](NC(=O)[C@H](Cc1c[nH]c2ccccc12)NC(=O)C(Cc1ccc2ccccc2c1)NC(=O)[C@@H](N)CC(N)=O)C(=O)N[C@@H](Cc1ccc(O)cc1)C(=O)N[C@@H](CS)C(N)=O (some centres undefined) (H-N[ξ2Nal]WKYC-NH2)	74.9 nM	17 min	3060 nM	
NCCCC[C@H](NC(=O)[C@H](Cc1c[nH]c2ccccc12)NC(=O)[C@@H](N)Cc1ccccc1)C(N)=O (H-Phe-Trp-Lys-NH2)	> 10000 nM			
NCCCC[C@H](NC(=O)[C@@H](N)Cc1c[nH]c2ccccc12)C(=O)N[C@@H](Cc1ccc(O)cc1)C(N)=O (H-Trp-Lys-Tyr-NH2)	> 10000 nM			
H-CFWKY-NH2	201 nM			
H-DHFWKYCV-NH2	29.8 nM			
H-DNFWKYCV-NH2	155 nM			
H-DVFWKYCV-NH2	32.6 nM	19 min	300 nM	
H-FWKYC-NH2	141 nM			
H-NWWKYD-NH2	50.4 nM			
H-NWWKYE-NH2	65.6 nM			
H-NWWKYS-NH2	91.5 nM			
H-NWWKYT-NH2	143 nM			
H-TVFWKYCV-NH2	11.2 nM			
H-TWWKYC-NH2	103 nM			

Further lines, with some results ahead:

EC50 (Urotensin-2 receptor [1])	half-life [2]	IC50 (Urotensin-2 receptor [3])	Compound	also measured
3.47 nM	55 min	1090 nM	CCC(NC(=O)[C@H](Cc1ccc(O)c([N+](=O)[O-])c1)NC(=O)[C@H](CCCCN)NC(=O)[C@H](Cc1c[nH]c2ccccc12)NC(=O)[C@H](Cc1c[nH]c2ccccc12)NC(=O)[C@@H](N)CC(N)=O)C(N)=O (some centres undefined)	
3.8 nM			NCCCC[C@@H]1NC(=O)[C@H](Cc2c[nH]c3ccccc23)NC(=O)[C@H](Cc2ccccc2)NC(=O)[C@@H](N)CSSC[C@@H](C(N)=O)NC(=O)[C@H](Cc2ccc(O)cc2)NC1=O (H-CFWKYC-NH2; disulfide 1-6)	
0.83 nM			CC(C)[C@H](NC(=O)[C@@H]1CSSC[C@H](N)C(=O)N[C@@H](Cc2ccccc2)C(=O)N[C@@H](Cc2c[nH]c3ccccc23)C(=O)N[C@@H](CCCCN)C(=O)N[C@@H](Cc2ccc(O)cc2)C(=O)N1)C(N)=O (H-CFWKYCV-NH2; disulfide 1-6)	
0.45 nM	372 min	0.9 nM	CC(C)[C@H](NC(=O)[C@@H]1CSSC[C@H](NC(=O)[C@@H](N)CC(=O)O)C(=O)N[C@@H](Cc2ccccc2)C(=O)N[C@@H](Cc2c[nH]c3ccccc23)C(=O)N[C@@H](CCCCN)C(=O)N[C@@H](Cc2ccc(O)cc2)C(=O)N1)C(N)=O (H-DCFWKYCV-NH2; disulfide 2-7)	
4.8 nM			CC(C)[C@H](NC(=O)[C@@H]1CSSC[C@H](NC(=O)[C@@H](N)Cc2ccccc2)C(=O)N[C@@H](Cc2ccccc2)C(=O)N[C@@H](Cc2c[nH]c3ccccc23)C(=O)N[C@@H](CCCCN)C(=O)N[C@@H](Cc2ccc(O)cc2)C(=O)N1)C(N)=O (H-FCFWKYCV-NH2; disulfide 2-7)	
8.13 nM	37 min	430 nM	NCCCC[C@H](NC(=O)[C@H](Cc1c[nH]c2ccccc12)NC(=O)[C@H](Cc1ccc2ccccc2c1)NC(=O)[C@@H](N)CC(N)=O)C(=O)N[C@@H](Cc1ccc(O)c([N+](=O)[O-])c1)C(=O)N[C@@H](CS)C(N)=O (H-N[2Nal]WK[Tyr(3-NO2)]C-NH2)	
1.99 nM			CC(C)[C@H](NC(=O)[C@@H]1CSSC[C@H](NC(=O)[C@@H](N)CCC(N)=O)C(=O)N[C@@H](Cc2ccccc2)C(=O)N[C@@H](Cc2c[nH]c3ccccc23)C(=O)N[C@@H](CCCCN)C(=O)N[C@@H](Cc2ccc(O)cc2)C(=O)N1)C(N)=O (H-QCFWKYCV-NH2; disulfide 2-7)	
3.9 nM			CC(C)[C@H](NC(=O)[C@@H]1CSSC[C@H](NC(=O)[C@@H](N)[C@@H](C)O)C(=O)N[C@@H](Cc2ccccc2)C(=O)N[C@@H](Cc2c[nH]c3ccccc23)C(=O)N[C@@H](CCCCN)C(=O)N[C@@H](Cc2ccc(O)cc2)C(=O)N1)C(N)=O (H-TCFWKYCV-NH2; disulfide 2-7)	
10 nM	19 min	1550 nM	H-NWWKYC-NH2	
9.63 nM			H-QVFWKYCV-NH2	
